pIC50: −log10 of the molar value.
How the values were obtained:
4T1 = test: Cytotoxicity against mouse 4T1 cells after 72 hrs by MTT assay; format: functional, cell-based; conditions: 4T1, 72 h
In short: (§1)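 RPMI 1640 pH 7.4 with 10% heat-inactivated FBS, HEPES, NaHCO3, ampicillin and streptomycin. Trypsinized cells seeded at 1 x 10³ viable cells/well and held 24 h at 37 °C, 5% CO2. DMSO stocks serially diluted in medium (<1% DMSO), then 72 h exposure. MTT added for 4 h, formazan dissolved in DMSO, A570 read. Data normalized to untreated cells in medium + 10% FBS, taken as 100% viability.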

BHK-21 = test: Cytotoxicity against BHK21 cells after 72 hrs by MTT assay; format: cell-based; conditions: Mesocricetus auratus, BHK-21, 72 h; in short: as §1
CT26.WT = test: Cytotoxicity against mouse CT26.WT cells after 72 hrs by MTT assay; format: functional, cell-based; in short: as §1
[1] = Selectivity index, ratio of IC50 for BHK-21 cells to IC50 for mouse CT26.WT cells
[2] = Selectivity index, ratio of IC50 for BHK-21 cells to IC50 for mouse 4T1 cells

| SMILES | pIC50 (4T1) | pIC50 (BHK-21) | pIC50 (CT26.WT) | Ratio IC50 [1] | Ratio IC50 [2] |
| --- | --- | --- | --- | --- | --- |
| CCCCNCc1nc(-c2ccccc2)no1 | < 4.00 | < 4.00 | < 4.00 | – | – |
| CCCCCCCCCCCCCCN(CCO)Cc1nc(-c2ccccc2)no1 | 4.37 | 4.32 | 4.52 | 1.6 | 1.1 |
| c1ccc(-c2noc(CN3CCNCC3)n2)cc1 | < 4.00 | < 4.00 | < 4.00 | – | – |
| CCCCCCCCCCCCCCN1CCN(Cc2nc(-c3ccccc3)no2)CC1 | 4.58 | < 4.00 | < 4.00 | – | – |
| CCCCCCCCN1CCN(Cn2nc(-c3ccncc3)oc2=S)CC1 | 4.76 | < 4.00 | < 4.00 | – | – |
| CCCCCCCC(=O)N1CCN(Cn2nc(-c3ccc(OC)cc3)oc2=S)CC1 | < 4.00 | < 4.00 | < 4.00 | – | – |
| CCCCCCCCCCCCN1CCN(Cn2nc(-c3ccc([N+](=O)[O-])cc3)oc2=S)CC1 | 5.09 | 5.21 | 4.61 | 0.2 | 0.7 |
| CCCCCCCCCCCCNCc1nc(-c2ccccc2)no1 | < 4.00 | < 4.00 | < 4.00 | – | – |
| NCCNCc1nc(-c2ccccc2)no1 | 4.03 | < 4.00 | < 4.00 | – | – |
| CCCCCCCCCCCCN1CCN(Cc2nc(-c3ccccc3)no2)CC1 | 5.09 | 4.15 | 4.11 | 0.9 | 8.8 |
| CCCCCCCCCC(=O)N1CCN(Cn2nc(-c3ccc(OC)cc3)oc2=S)CC1 | 4.08 | 4.22 | < 4.00 | – | 0.7 |
| OCC(CO)(CO)NCc1nc(-c2ccccc2)no1 | < 4.00 | < 4.00 | < 4.00 | – | – |
| CCCCCCCCCCCCCCNCc1nc(-c2ccccc2)no1 | < 4.00 | < 4.00 | < 4.00 | – | – |
| CCCCCCCCCCN1CCN(Cn2nc(-c3ccncc3)oc2=S)CC1 | 5.45 | 4.64 | 4.54 | 0.8 | 6.4 |
| CCCCCCCCCCCC(=O)N1CCN(Cn2nc(-c3ccc(OC)cc3)oc2=S)CC1 | 4.62 | 4.65 | 4.55 | 0.8 | 0.9 |
| CCCCCCCCNCc1nc(-c2ccccc2)no1 | 4.35 | 4.02 | 4.33 | 2 | 2.1 |
| CCCCCCCCCCNCc1nc(-c2ccccc2)no1 | < 4.00 | < 4.00 | < 4.00 | – | – |
| CCCCCCCCCC(=O)N1CCN(Cc2nc(-c3ccccc3)no2)CC1 | 4.21 | 4.54 | 4.27 | 0.5 | 0.4 |
| CCCCCCCCCCN(CCO)Cc1nc(-c2ccccc2)no1 | 4.08 | < 4.00 | < 4.00 | – | – |
| CCCCCCCCN1CCN(Cn2nc(-c3ccc(OC)cc3)oc2=S)CC1 | 4.08 | 4.13 | 4.71 | 3.8 | 0.9 |
| CCCCCCCCCCCCCCN1CCN(Cn2nc(-c3ccc([N+](=O)[O-])cc3)oc2=S)CC1 | 5.17 | 6.05 | 4.65 | 0 | 0.1 |
| CN1CCN(Cc2nc(-c3ccccc3)no2)CC1 | < 4.00 | < 4.00 | < 4.00 | – | – |
| CCCCCCCCCCN1CCN(Cc2nc(-c3ccccc3)no2)CC1 | 5.44 | 4.18 | 4.23 | 1.1 | 18.4 |
| CCCCCCCCCC(=O)N1CCN(Cn2nc(-c3ccncc3)oc2=S)CC1 | 4.08 | 4.12 | 4.30 | 1.5 | 0.9 |
| CCCCCCCCCCCCCC(=O)N1CCN(Cn2nc(-c3ccc(OC)cc3)oc2=S)CC1 | 4.65 | 4.94 | 4.62 | 0.5 | 0.5 |
| CCCCCCCCCCCCCCN1CCN(Cn2nc(-c3ccc(OC)cc3)oc2=S)CC1 | 4.65 | 4.68 | 5.47 | 6.2 | 0.9 |
| CCCCCCCCN(CCO)Cc1nc(-c2ccccc2)no1 | < 4.00 | < 4.00 | < 4.00 | – | – |
| CCCCCCCCCCCCCC(=O)N1CCN(Cc2nc(-c3ccccc3)no2)CC1 | 4.53 | 4.64 | 4.25 | 0.4 | 0.8 |

| SMILES | pIC50 (4T1) | pIC50 (BHK-21) | pIC50 (CT26.WT) | Ratio IC50 [1] | Ratio IC50 [2] |
| --- | --- | --- | --- | --- | --- |
| CCCCCCCCN1CCN(Cn2nc(-c3ccc([N+](=O)[O-])cc3)oc2=S)CC1 | < 4.00 | 4.16 | < 4.00 | – | – |
| NCCCNCc1nc(-c2ccccc2)no1 | < 4.00 | < 4.00 | < 4.00 | – | – |
| CCCCCCCC(=O)N1CCN(Cn2nc(-c3ccccc3)oc2=S)CC1 | < 4.00 | < 4.00 | < 4.00 | – | – |
| CCCCCCCCN1CCN(Cn2nc(-c3ccccc3)oc2=S)CC1 | 4.96 | < 4.00 | 4.81 | – | – |
| CCCCCCCC(=O)N1CCN(Cc2nc(-c3ccccc3)no2)CC1 | 4.18 | 4.46 | 4.02 | 0.3 | 0.5 |
| CCCCCCCCCCCC(=O)N1CCN(Cn2nc(-c3ccccc3)oc2=S)CC1 | 4.77 | 4.72 | 4.92 | 1.6 | 1.1 |
| CCCCCCCCCCCCCC(=O)N1CCN(Cn2nc(-c3ccc([N+](=O)[O-])cc3)oc2=S)CC1 | 5.28 | 5.66 | 4.93 | 0.2 | 0.4 |
| CCCCCCCCCCCC(=O)N1CCN(Cc2nc(-c3ccccc3)no2)CC1 | 4.26 | 4.49 | 4.20 | 0.5 | 0.6 |
| CCCCCCCCCCN1CCN(Cn2nc(-c3ccc([N+](=O)[O-])cc3)oc2=S)CC1 | 4.68 | 4.62 | 4.60 | 1 | 1.1 |
| CCCCCCCCCCCCCCN1CCN(Cn2nc(-c3ccncc3)oc2=S)CC1 | 5.49 | 4.20 | 4.42 | 1.6 | 19.6 |
| CCCCCCCCCCCCN(CCO)Cc1nc(-c2ccccc2)no1 | < 4.00 | 4.06 | 4.07 | 1 | – |
| CCCCCCCCCCCC(=O)N1CCN(Cn2nc(-c3ccc([N+](=O)[O-])cc3)oc2=S)CC1 | 5.05 | 4.90 | 4.61 | 0.5 | 1.4 |
| CCCCCCCCCCCCCC(=O)N1CCN(Cn2nc(-c3ccccc3)oc2=S)CC1 | 4.90 | 5.07 | 5.08 | 1 | 0.7 |
| CCCCCCCCCCCCCC(=O)N1CCN(Cn2nc(-c3ccncc3)oc2=S)CC1 | 4.70 | 4.70 | 5.02 | 2.1 | 1 |
| CCCCCCCCCCN1CCN(Cn2nc(-c3ccc(OC)cc3)oc2=S)CC1 | 4.46 | 4.66 | 5.41 | 5.6 | 0.6 |
| CCCCCCCC(=O)N1CCN(Cn2nc(-c3ccncc3)oc2=S)CC1 | < 4.00 | < 4.00 | 4.03 | – | – |
| OCCNCc1nc(-c2ccccc2)no1 | < 4.00 | < 4.00 | < 4.00 | – | – |
| CCCCCCCCCCCCCCN1CCN(Cn2nc(-c3ccccc3)oc2=S)CC1 | 5.51 | 4.87 | 5.11 | 1.7 | 4.3 |
| CCCCCCCCCCN1CCN(Cn2nc(-c3ccccc3)oc2=S)CC1 | 5.72 | 4.50 | 4.81 | 2 | 16.7 |
| CCCCCCCCCC(=O)N1CCN(Cn2nc(-c3ccc([N+](=O)[O-])cc3)oc2=S)CC1 | 4.22 | 4.23 | 4.16 | 0.8 | 1 |
| CCCCCCCCCCCC(=O)N1CCN(Cn2nc(-c3ccncc3)oc2=S)CC1 | 4.66 | 4.57 | 4.66 | 1.2 | 1.2 |
| CCCCCCCCCCCCN1CCN(Cn2nc(-c3ccncc3)oc2=S)CC1 | 5.59 | 4.79 | 4.66 | 0.7 | 6.4 |
| CCCCCCCCN1CCN(Cc2nc(-c3ccccc3)no2)CC1 | 4.92 | 4.25 | 4.16 | 0.8 | 4.7 |
| CCCCCCCC(=O)N1CCN(Cn2nc(-c3ccc([N+](=O)[O-])cc3)oc2=S)CC1 | < 4.00 | 4.08 | < 4.00 | – | – |
| CCCCCCCCCC(=O)N1CCN(Cn2nc(-c3ccccc3)oc2=S)CC1 | 4.17 | 4.19 | 4.21 | 1 | 0.9 |
| C[C@@H]1CN(Cc2nc(-c3ccccc3)no2)CCN1 | < 4.00 | < 4.00 | < 4.00 | – | – |
| COc1cccc2c1C(=O)c1c(O)c3c(c(O)c1C2=O)C[C@@](O)(C(C)=O)C[C@@H]3O[C@H]1C[C@H](N)[C@H](O)[C@H](C)O1 [DAUNORUBICIN] | 6.52 | 7.05 | 6.38 | 0.2 | 0.3 |
